Compound activity deposited in PubChem by several laboratories.
L major viab: Leishmania major promastigote growth inhibition, primary screen. actives 9% (n = 200,000). AID 1063, 2008. Leishmania major promastigotes, resazurin fluorescence viability. inhibition, % at 10 µM; in the data active = inhibition above about 50%;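 also: promastigotes grown with compound for 44 hours at 28 °C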
RAM inhibit: inhibitors of the yeast RAM network, primary screen, dse1pr::URA3 reporter, 5-FOA selection; actives 1.8% (n = 190,000); inhibition, % at 50 µM; S. cerevisiae dse1pr::URA3 reporter, 5-FOA growth OD615, 2 d; analog-sensitive cbk1-as2 kinase mutant strain; AID 868, 2007;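 active = inhibition above a set limit, 3 SD over mean compound inhibition, cut at about 8.4% in these data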;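 also: inhibition rescues growth on 5-FOA so higher OD means more RAM inhibition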
WT yeast gro inh: growth inhibition of WT strain, primary screen, mitochondrial fusion inhibitor project, WT and mutant strains, chemical genetic | inhibition, % at 10 µM | actives 2.1% (n = 190,000) | mitochondrial fusion phenotypic screen; in the data active = inhibition above about 58%; tested in S. cerevisiae
ABCG2 inh: ABCG2 efflux pump inhibitors, primary screen, multiplex with ABCB1, IgMXP3 cells, flow cytometry; Broad substrate specificity ATP-binding cassette transporter ABCG2 (Homo sapiens), Q9UNQ0; JC-1 efflux; inhibition, % at 6.6 µM; actives 0.1% (n = 190,000); AID 1325, 2008;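 active = inhibition above 80%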
Target sequence (Q9UNQ0 whole entry, looked up): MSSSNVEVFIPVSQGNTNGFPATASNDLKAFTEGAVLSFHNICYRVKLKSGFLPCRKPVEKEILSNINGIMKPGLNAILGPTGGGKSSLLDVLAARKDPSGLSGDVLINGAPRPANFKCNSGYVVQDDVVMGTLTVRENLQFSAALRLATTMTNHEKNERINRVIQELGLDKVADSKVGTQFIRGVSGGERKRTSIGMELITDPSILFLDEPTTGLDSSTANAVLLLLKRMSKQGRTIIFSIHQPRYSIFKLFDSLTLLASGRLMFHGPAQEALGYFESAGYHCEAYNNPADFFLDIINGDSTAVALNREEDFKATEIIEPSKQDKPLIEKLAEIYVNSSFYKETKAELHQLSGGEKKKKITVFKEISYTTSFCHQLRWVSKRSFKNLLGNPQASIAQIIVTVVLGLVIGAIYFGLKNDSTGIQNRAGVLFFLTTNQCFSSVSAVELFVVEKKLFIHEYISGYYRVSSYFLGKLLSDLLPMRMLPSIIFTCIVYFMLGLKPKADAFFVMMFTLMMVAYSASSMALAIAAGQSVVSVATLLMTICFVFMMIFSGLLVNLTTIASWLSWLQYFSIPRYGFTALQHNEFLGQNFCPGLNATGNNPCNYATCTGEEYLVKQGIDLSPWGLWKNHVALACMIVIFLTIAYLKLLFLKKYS
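Measure – % inhibition of efflux relative to nicardipine and DMSO · Test system – ABCG2 IgMXP3 and barcoded ABCB1 CCRF-Adr cell mix · Control set – nicardipine as high control, DMSO as low control · Compound – one concentration, 6.6 µM final · Signal – flow cytometry of retained JC-1 fluorescence · Timing – 10 min exposure at 25 °C with rotation, no wash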
ABCB1 inh: ABCB1 efflux pump inhibitors, primary screen, cell-based, multiplex, flow cytometry, ABCG2 counter-screen | CCRF-Adr cells, JC-1 efflux | inhibition, % at 6.6 µM | actives 0.067% (n = 190,000) | AID 1326, 2008; in the data active = inhibition above about 40%;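 also: higher value means more JC-1 retained so stronger ABCB1 efflux block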
Each line names hits and unclear results; the compound was inactive in the other large screens. An excerpt weighted towards active compounds, which were near 12% of everything screened.

CC(=O)c1ccc(-c2nnc(CCC(=O)N(C)Cc3c(C)nc4ccccn34)o2)s1	none
CCn1cc(C(=O)OCC(=O)c2cc(C)n(-c3ccc(OC(F)F)cc3)c2C)c(=O)c2ccc(C)nc21	none
O=C1c2cccc3c(N4CCCCC4)ccc(c23)C(=O)N1c1ccc(Cl)cn1	none (no result: RAM inhibit, WT yeast gro inh, ABCG2 inh, ABCB1 inh)
CC1CCCN(C(C(=O)NC2CCCCC2)c2cc3c(cc2[N+](=O)[O-])OCO3)C1 (centres undefined)	L major viab 95
O=C(c1c[nH]c(C(=O)C(Cl)(Cl)Cl)c1)c1ccc(F)cc1Cl	L major viab 71
COc1cccc2[nH]c3c(N4CCCC(C)C4)ncnc3c12 (centres undefined)	L major viab 99.1
COc1ccc(NC(=S)N(CCCN2CCC(C)CC2)Cc2cccs2)cc1Cl	L major viab 99
O=C(NC(Cc1c[nH]c2ccccc12)C(=O)Nc1ccc(F)c([N+](=O)[O-])c1)c1cccs1 (centres undefined)	L major viab 65
CCC1SC(CC)C(=O)N(CC(=O)Nc2ccc3c(c2)OCO3)C1=O (centres undefined)	none
Cn1c(SCC(=O)N2CCCc3ccccc32)nnc1-c1ccccc1	none
COc1ccccc1OCC#CCn1ccnc1	none (no result: WT yeast gro inh)
Cc1ccc(C)c(NC(=O)c2nc(-c3ccccc3)n(-c3ccccc3)n2)c1	none
COc1nc(C)nc2c1sc(=S)n2C	none (no result: WT yeast gro inh)
COc1ccc(C)cc1NC(=O)COC(=O)Cc1ccc(-c2ccccc2)cc1	RAM inhibit 9.6
CCCCN(CC)Cc1ccc(CNC(=O)Nc2ccc(OCC)cc2)o1	L major viab 99
C=C(C(=O)c1ccccc1)C(c1ccccc1)C(C)C(=O)c1ccccc1 (centres undefined)	L major viab 89.2
COc1ccc(C2=C(Nc3ccc(F)cc3)c3ccccc3C2=O)cc1	none
Cc1ccc(OCCCCn2cnc3ccccc32)cc1	WT yeast gro inh 65
NC(=O)c1ccc[n+](CCC[n+]2cccc(C(N)=O)c2)c1	none
O=C(Cn1cccn1)c1ccccc1	none
Oc1ccc(/C=N/NC(=S)NCCN2CCOCC2)c(O)c1	L major viab 96
CCC1CCCCN1C(=S)NC1CCCCC1 (centres undefined)	none
COc1cnc(-c2ccccn2)nc1Sc1ccc(C)cc1	L major viab 100
Cc1ccc(C)c(-c2cc(C(=O)NCc3cccs3)c3ccccc3n2)c1	none
COc1ccccc1CNC(=O)CSc1nc(-c2ccccc2)cn1N	none
O=C(/C=C/c1ccco1)Nc1cccc(NC(=O)/C=C/c2ccco2)n1	L major viab 64, WT yeast gro inh 59
O=C(NCc1ccco1)C(c1ccc(F)cc1)N(C(=O)Cc1cccs1)c1cccnc1 (centres undefined)	none
CCc1cccc(C)c1NC(=O)CCCSc1nc2ccccc2s1	none
COc1cc2c(cc1OC)CN(C(=S)Nc1ccc(OC(F)F)cc1)CC2	none
COc1ccccc1NC(=S)N(Cc1ccco1)Cc1cc2cc(C)cc(C)c2[nH]c1=O	L major viab 85
CC1CCN(c2c([N+](=O)[O-])c(=O)oc3ccccc23)CC1	none
Cc1ccccc1CS(=O)(=O)CCC(=O)N1CCN(c2ccc(N3CCOCC3)nn2)CC1	none (no result: WT yeast gro inh)
CC(C)c1ccccc1NC(=O)CNC(C)c1ccc(F)cc1 (centres undefined)	none
Fc1ccccc1N1CCN(C(c2ccccn2)c2nnnn2C2CCCCC2)CC1 (centres undefined)	none
COc1ccc(S(=O)(=O)Nc2ccc3c(c2)OCCO3)cc1Cl	L major viab 71 (no result: WT yeast gro inh)
CCCn1c(SCC(=O)c2cc(C)c(C)cc2C)n[nH]c1=O	none
CCOc1ccc(NC(=O)CCN2CCN(S(=O)(=O)c3cc(Cl)ccc3OC)CC2)cc1	L major viab 99
COc1cccc(/C=N/NC(=O)c2c(C)nc3ccc(Br)cn23)c1O	L major viab 99.6
CCN(CC)CCN1CCn2c3c(c4cc(C)ccc42)CCCC31 (centres undefined)	L major viab 100.1
Cc1cccc(SCC(=O)Nc2ccccc2[N+](=O)[O-])c1	none
C/C=C/c1ccc(OCCCNCC(C)O)c(OC)c1 (centres undefined)	none
Oc1ccccc1-c1nc2cnccn2c1Nc1ccc2c(c1)OCCO2	L major viab 77.2
COc1ccc(-c2nc(C#N)c(N3CCN(c4ccccc4)CC3)o2)cc1	none
CC1(c2ccc(Cl)cc2Cl)OCC(Cn2ccnc2)O1 (centres undefined)	WT yeast gro inh 73
C/C(=N\NC(=O)c1ccc(CN2CCOCC2)cc1)c1ccc([N+](=O)[O-])cc1	L major viab 77
COc1cc(C(=O)NCc2nnc(SCC(=O)N3CCOCC3)o2)cc(OC)c1OC	none
COc1ccc(/C=C/C(=O)c2ccncc2)c2ccccc12	L major viab 98
N=c1n(CCN2CCCC2)c2ccccc2n1CC(O)c1ccc(Cl)c(Cl)c1 (centres undefined)	L major viab 100
O=C(Nc1cc(C(F)(F)F)ccc1N1CCCCC1)c1ccco1	none
Cc1occc1C(=O)NNC(=O)COc1ccc(Br)cc1Br	none
O=C(Cc1c[nH]c2ccccc12)Nc1ccccc1N1CCOCC1	none
CC(C)(C)[C@H]1C=C(C(=O)N2CCN(Cc3ccc4c(c3)OCO4)CC2)O[C@@H](OCc2ccc(CO)cc2)C1	WT yeast gro inh 97
CCOC(=O)C1(CCCc2ccccc2)CCN(C(=O)CN2C(=O)CSC2=O)CC1	none
c1ccc(CN2CCC(Nc3ncnc4sccc34)CC2)cc1	none
CCCCCCCCCCCCCCCC(O)C(N)CO (centres undefined)	L major viab 100.5
CC(C)(C)SCCNC(=O)c1ccc(Cl)c([N+](=O)[O-])c1	WT yeast gro inh 80.8
CCCn1c(N2CCN(CC(=O)Nc3ccc4c(c3)OCCO4)CC2)nc2ccccc21	L major viab 79.2
CC(=O)Nc1ccccc1C(=O)C(=O)NCCc1ccccc1	none
Cc1ccc(-c2ccc(C3C(C#N)=C(N)Oc4n[nH]c(C)c43)o2)cc1 (centres undefined)	L major viab 101
COc1cccc(-c2csc(N3CCN(C(=S)Nc4ccccc4C)CC3)n2)c1	none
O=C(c1ccccc1F)N1CCN(c2ccc([N+](=O)[O-])c3ncccc23)CC1	none
CCN1CCN(c2nc3sc4c(c3c(=O)n2-c2ccc(OC)cc2)CCCCC4)CC1	L major viab 98
Cc1ccccc1-n1nc(C)c2cc(C(=O)N3CCN(S(=O)(=O)c4ccc(Cl)cc4)CC3)sc21	none
O=C1Nc2ccc(F)cc2C12Nc1ccccc1-c1nnc(SCc3ccccc3Cl)nc1O2 (centres undefined)	WT yeast gro inh 69
